From ChEMBL document CHEMBL1155075, “Inhibition of the signal transducer and activator of transcription-3 (STAT3) signaling pathway by 4-oxo-1-phenyl-1,4-dihydroquinoline-3-carboxylic acid esters” (J Med Chem, 2008) come the findings set out here.

Active and inactive are the calls of the source. The calls are words filed in the database; no cut-off is given here.

In one assay the test system is A2780. In words: Induction of apoptosis in human A2780 cells assessed as caspase activation after 4 days by Apo-ONE Homogeneous caspase 3/7 assay. In kind it is functional, cell-based.
The subject of assay [1] is U-266. In words: Induction of apoptosis in human U266 cells assessed as caspase activation after 4 days by Apo-ONE Homogeneous caspase 3/7 assay. In kind it is functional, cell-based. In short, it runs like this: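 Homogeneous caspase 3/7 (Apo-ONE) luminescent/fluorescent signal used as apoptosis read-out in cells under compound treatment. U266 cultured in RPMI1640 with 10% heat-inactivated FBS and Pen-Strep.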

In assay [2] the test system is U-266. Nature of the assay: Inhibition of cyclin D1 transcription in human U266 cells at 100 uM after 6 hrs by microarray analysis. In kind it is functional, cell-based. In short, it runs like this:
(§1)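 U266 cells were seeded at 1 × 10⁶ cells/mL and treated 6 h in triplicate. RNA was purified, and 2-5 µg total RNA was converted to biotin-labelled cRNA by oligo-T7 reverse transcription and in vitro transcription with biotin-UTP/CTP. mRNA levels were then measured by microarray.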

In assay [3] the test system is U-266. Nature of the assay: Inhibition of MCL1 transcription in human U266 cells at 100 uM after 6 hrs by microarray analysis. In kind it is functional, cell-based. In short, it runs like this: as §1
Assay [4] relates to U-266. Nature of the assay: Inhibition of Bcl2-like 1 transcription in human U266 cells at 100 uM after 6 hrs by microarray analysis. In kind it is functional, cell-based. In short, it runs like this:
as §1

For assay [5], the target named is T1, Signal transducer and activator of transcription 5A (Homo sapiens) (UniProt P42229).
T1 sequence (whole entry): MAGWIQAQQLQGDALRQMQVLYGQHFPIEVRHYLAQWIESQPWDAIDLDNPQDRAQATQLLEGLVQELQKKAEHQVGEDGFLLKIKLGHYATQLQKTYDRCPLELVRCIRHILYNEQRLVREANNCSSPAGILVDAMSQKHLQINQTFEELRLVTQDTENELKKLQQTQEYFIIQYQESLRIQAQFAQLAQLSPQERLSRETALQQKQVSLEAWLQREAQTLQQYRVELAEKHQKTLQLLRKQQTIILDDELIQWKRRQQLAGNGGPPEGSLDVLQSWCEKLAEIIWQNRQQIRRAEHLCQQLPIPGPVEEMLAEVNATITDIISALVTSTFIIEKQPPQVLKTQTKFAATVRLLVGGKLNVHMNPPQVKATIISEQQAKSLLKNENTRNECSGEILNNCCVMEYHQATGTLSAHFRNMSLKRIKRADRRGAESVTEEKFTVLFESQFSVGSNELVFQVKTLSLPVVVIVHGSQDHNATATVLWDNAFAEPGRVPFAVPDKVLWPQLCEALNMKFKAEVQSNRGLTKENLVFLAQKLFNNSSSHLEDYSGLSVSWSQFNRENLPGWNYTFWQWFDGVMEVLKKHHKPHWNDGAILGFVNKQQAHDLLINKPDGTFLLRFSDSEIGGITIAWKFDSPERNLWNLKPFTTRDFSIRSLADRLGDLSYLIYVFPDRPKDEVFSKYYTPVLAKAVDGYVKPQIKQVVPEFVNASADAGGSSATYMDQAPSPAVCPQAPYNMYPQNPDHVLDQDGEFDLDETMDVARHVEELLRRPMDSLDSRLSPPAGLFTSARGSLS
In words: Inhibition of BCR-ABL-activated STAT5 Y694/699 phosphorylation in human K562 cells. It is filed as cell-based. In short, it runs like this:
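K562 cells (1 × 10⁶ cells at 1 × 10⁶ cells/mL, RPMI1640 + 10% FBS) were treated with compound for 1 h. Lysates in PhosphoSafe reagent were analysed by Western blot with anti-phospho-STAT5 Tyr694/Tyr699 (1:1000) and fluorescent secondary detection.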

The target of assay [6] is RAC-alpha serine/threonine-protein kinase (Homo sapiens) (UniProt P31749). Nature of the assay: Inhibition of AKT-mTOR pathway in human U266 cells assessed as S6-S240/244 phosphorylation by Western blot. Particulars: U-266. It is filed as cell-based. Put shortly: (§2)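 Steady-state phosphorylation: exponentially growing U266 cells (1 × 10⁶ cells at 2 × 10⁵ cells/mL, RPMI1640 + 10% FBS) were treated with compound for 1 h. Cells were lysed in PhosphoSafe reagent with protease inhibitors. Western blot used primary antibodies (1:1000, 2 h) and fluorescent secondaries (1 h) at room temperature. A representative blot from several repeats is shown.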
For orientation: Immunoblotting shows a protein as a band on a membrane.

In assay [7] the target is Signal transducer and activator of transcription 3 (Homo sapiens) (UniProt P40763). Nature of the assay: Inhibition of IFN-alpha-induced STAT3 Y705 phosphorylation in serum starved human DU145 cells by Western blot analysis. In kind it is cell-based. Particulars: DU-145. In short, it runs like this: (§3)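 HeLa or DU145 cells in DMEM + 10% heat-inactivated FBS, ~80% confluent, were serum-starved overnight and treated with compound for 1 h. IFN-alpha 20000 units/mL was then added for 20 min. Cells were collected in 1.1X LDS sample buffer, sonicated, and analysed by Western blot for phospho-STAT3 Y705 with fluorescent secondary detection.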

In assay [8] the target is Tyrosine-protein kinase JAK2 (Homo sapiens) (UniProt O60674). In words: Inhibition of JAK2 at 10 uM. Put shortly:
(§4)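 In vitro JAK1, JAK2 and JAK3 enzyme kinase assay, each tested at 1 and 10 µM compound.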

Assay [9] concerns the target Signal transducer and activator of transcription 3 (Homo sapiens) (UniProt P40763). In words: Inhibition of STAT3 Y705 phosphorylation in human DU145 cells by Western blot analysis. It is filed as cell-based. Particulars: DU-145.
The target is the same in assay [10]. In words: Inhibition of STAT3 Y705 phosphorylation in human HeLa cells by Western blot analysis. In kind it is cell-based.
Assay [11] concerns the target Tyrosine-protein kinase JAK2 (Homo sapiens) (UniProt O60674). Nature of the assay: Inhibition of JAK2 at 1 uM. In short, it runs like this:
as §4

Assay [12] addresses T2, Tyrosine-protein kinase JAK3 (Homo sapiens) (UniProt P52333).
T2 sequence (whole entry): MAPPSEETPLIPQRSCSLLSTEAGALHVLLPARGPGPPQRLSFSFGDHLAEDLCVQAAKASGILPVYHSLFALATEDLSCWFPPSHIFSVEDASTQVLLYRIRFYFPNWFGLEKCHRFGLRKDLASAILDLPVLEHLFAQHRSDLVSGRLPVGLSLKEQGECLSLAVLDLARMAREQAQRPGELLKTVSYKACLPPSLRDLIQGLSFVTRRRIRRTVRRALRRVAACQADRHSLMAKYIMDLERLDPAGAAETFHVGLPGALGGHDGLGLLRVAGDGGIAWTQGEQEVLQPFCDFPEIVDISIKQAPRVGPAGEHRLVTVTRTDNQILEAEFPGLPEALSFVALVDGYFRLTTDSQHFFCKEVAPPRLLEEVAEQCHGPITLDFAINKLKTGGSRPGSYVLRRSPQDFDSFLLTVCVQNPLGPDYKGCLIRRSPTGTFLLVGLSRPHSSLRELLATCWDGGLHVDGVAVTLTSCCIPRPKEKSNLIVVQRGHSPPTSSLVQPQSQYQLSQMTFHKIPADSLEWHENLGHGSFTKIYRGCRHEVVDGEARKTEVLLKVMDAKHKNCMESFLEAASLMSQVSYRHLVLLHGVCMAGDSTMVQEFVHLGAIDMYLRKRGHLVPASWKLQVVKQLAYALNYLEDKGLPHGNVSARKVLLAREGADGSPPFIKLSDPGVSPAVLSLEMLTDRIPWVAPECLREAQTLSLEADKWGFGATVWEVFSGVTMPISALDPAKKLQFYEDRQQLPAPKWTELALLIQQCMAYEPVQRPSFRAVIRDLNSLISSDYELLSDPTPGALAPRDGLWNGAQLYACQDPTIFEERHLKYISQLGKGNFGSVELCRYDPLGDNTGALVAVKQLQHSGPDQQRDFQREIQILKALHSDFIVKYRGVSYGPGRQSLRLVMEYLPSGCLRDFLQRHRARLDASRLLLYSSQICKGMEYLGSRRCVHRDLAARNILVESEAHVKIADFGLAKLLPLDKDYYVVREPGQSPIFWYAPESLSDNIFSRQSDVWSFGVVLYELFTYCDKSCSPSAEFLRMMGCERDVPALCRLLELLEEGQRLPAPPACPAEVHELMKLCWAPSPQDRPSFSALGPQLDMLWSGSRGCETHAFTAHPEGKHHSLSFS
Nature of the assay: Inhibition of JAK3 at 10 uM. Put shortly:
as §4

Assay [13] concerns the target T2, Tyrosine-protein kinase JAK3 (Homo sapiens). Nature of the assay: Inhibition of JAK3 at 1 uM. Put shortly:
as §4

A short description of assay [14]: Inhibition of MAPK pathway in human U266 cells assessed as p44/42 MAPK T202/204 phosphorylation by Western blot. In kind it is cell-based. Particulars: U-266. Put shortly: as §2
The target of assay [15] is Tyrosine-protein kinase JAK1 (Homo sapiens) (UniProt P23458). In words: Inhibition of IFN-alpha-induced JAK1 Y1022/1023 phosphorylation in serum starved human U266 cells by Western blot analysis. It is filed as cell-based. Conditions: U-266. Put shortly: (§5)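 U266 cells in RPMI1640 + 10% heat-inactivated FBS were serum-starved 2 h, treated with compound 1 h, then stimulated with human IFN-alpha 20000 units/mL for 20 min. Cells were lysed in PhosphoSafe extraction reagent with protease inhibitors and analysed by Western blot with phospho-specific antibodies. JAK antibodies were used at 1:500 with milk blocking, others at 1:1000. Fluorescent secondaries were used.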

Assay [16] has as its target Signal transducer and activator of transcription 3 (Homo sapiens) (UniProt P40763). In words: Inhibition of IL6-induced STAT3 Y705 phosphorylation in serum starved human U266 cells by Western blot analysis. In kind it is cell-based. Particulars: U-266.
Assay [17] addresses Tyrosine-protein kinase JAK2 (Homo sapiens) (UniProt O60674). In words: Inhibition of IFN-alpha-induced JAK2 Y1007/1008 phosphorylation in serum starved human U266 cells by Western blot analysis. In kind it is cell-based. Particulars: U-266. Put shortly: as §5
Assay [18] has as its target Tyrosine-protein kinase JAK1 (Homo sapiens) (UniProt P23458). Nature of the assay: Inhibition of JAK1 at 10 uM. In short, it runs like this:
as §4

In assay [19] the target is Signal transducer and activator of transcription 3 (Homo sapiens) (UniProt P40763). Nature of the assay: Inhibition of IFN-alpha-induced STAT3 Y705 phosphorylation in serum starved human HeLa cells by Western blot analysis. It is filed as cell-based. In short, it runs like this:
as §3

A further assay deals with A-431. Nature of the assay: Inhibition of EGF-stimulated MAPK activation in human A431 cells. It is filed as cell-based.
In assay [20] the target is RAC-alpha serine/threonine-protein kinase (Homo sapiens) (UniProt P31749). In words: Inhibition of AKT-mTOR pathway in human U266 cells assessed as p70S6 kinase T389 phosphorylation by Western blot. Conditions: U-266. In kind it is cell-based. Put shortly: as §2
For assay [21], the target named is Signal transducer and activator of transcription 3 (Homo sapiens) (UniProt P40763). Nature of the assay: Inhibition of STAT3 S727 phosphorylation in human U266 cells. In kind it is cell-based. Particulars: U-266. In short, it runs like this:
as §2

Assay [22] deals with U-266. Nature of the assay: Inhibition of cyclin D1 transcription in human U266 cells at 0.5 uM after 6 hrs by microarray analysis. It is filed as functional, cell-based. Put shortly:
as §1

Assay [23] concerns the target Signal transducer and activator of transcription 3 (Homo sapiens) (UniProt P40763). In words: Inhibition of IFN-alpha-induced STAT3 Y705 phosphorylation in serum starved human U266 cells by Western blot analysis. In kind it is cell-based. Particulars: U-266. In short, it runs like this:
as §5

Assay [24] has as its system U-266. Nature of the assay: Inhibition of MCL1 transcription in human U266 cells at 0.5 uM after 6 hrs by microarray analysis. In kind it is functional, cell-based. In short, it runs like this: as §1
Assay [25] deals with U-266. Nature of the assay: Inhibition of Bcl2-like 1 transcription in human U266 cells at 0.5 uM after 6 hrs by microarray analysis. It is filed as functional, cell-based. In short, it runs like this:
as §1

In assay [26] the target is Tyrosine-protein kinase JAK1 (Homo sapiens) (UniProt P23458). Nature of the assay: Inhibition of JAK1 at 1 uM. In short, it runs like this:
as §4

Assay [27] addresses Non-receptor tyrosine-protein kinase TYK2 (Homo sapiens) (UniProt P29597). Nature of the assay: Inhibition of IFN-alpha-induced Tyk2 Y1054/1055 phosphorylation in serum starved human U266 cells by Western blot analysis. It is filed as cell-based. Conditions: U-266. In short, it runs like this: as §5

Signal transducer and activator of transcription 3 (Homo sapiens), sequence (P40763 whole entry): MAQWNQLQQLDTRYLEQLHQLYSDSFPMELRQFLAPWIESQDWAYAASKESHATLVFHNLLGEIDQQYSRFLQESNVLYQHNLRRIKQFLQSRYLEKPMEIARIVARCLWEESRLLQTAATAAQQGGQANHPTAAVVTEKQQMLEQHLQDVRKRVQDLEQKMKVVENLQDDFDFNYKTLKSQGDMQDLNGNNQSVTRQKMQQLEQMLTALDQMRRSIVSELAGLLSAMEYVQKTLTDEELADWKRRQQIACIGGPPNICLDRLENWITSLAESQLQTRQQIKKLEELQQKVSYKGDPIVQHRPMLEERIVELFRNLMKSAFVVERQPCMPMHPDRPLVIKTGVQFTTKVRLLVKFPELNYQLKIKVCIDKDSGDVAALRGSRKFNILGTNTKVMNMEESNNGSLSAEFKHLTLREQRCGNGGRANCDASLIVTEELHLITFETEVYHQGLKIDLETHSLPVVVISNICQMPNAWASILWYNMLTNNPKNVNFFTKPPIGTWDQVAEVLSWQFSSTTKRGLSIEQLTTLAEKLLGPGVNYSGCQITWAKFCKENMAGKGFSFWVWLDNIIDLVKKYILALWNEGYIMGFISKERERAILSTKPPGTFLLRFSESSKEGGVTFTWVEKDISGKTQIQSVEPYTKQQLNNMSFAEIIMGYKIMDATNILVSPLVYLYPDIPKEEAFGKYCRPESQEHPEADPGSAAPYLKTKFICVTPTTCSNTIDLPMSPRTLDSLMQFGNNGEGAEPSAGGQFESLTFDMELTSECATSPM
Tyrosine-protein kinase JAK1 (Homo sapiens), sequence (P23458 whole entry): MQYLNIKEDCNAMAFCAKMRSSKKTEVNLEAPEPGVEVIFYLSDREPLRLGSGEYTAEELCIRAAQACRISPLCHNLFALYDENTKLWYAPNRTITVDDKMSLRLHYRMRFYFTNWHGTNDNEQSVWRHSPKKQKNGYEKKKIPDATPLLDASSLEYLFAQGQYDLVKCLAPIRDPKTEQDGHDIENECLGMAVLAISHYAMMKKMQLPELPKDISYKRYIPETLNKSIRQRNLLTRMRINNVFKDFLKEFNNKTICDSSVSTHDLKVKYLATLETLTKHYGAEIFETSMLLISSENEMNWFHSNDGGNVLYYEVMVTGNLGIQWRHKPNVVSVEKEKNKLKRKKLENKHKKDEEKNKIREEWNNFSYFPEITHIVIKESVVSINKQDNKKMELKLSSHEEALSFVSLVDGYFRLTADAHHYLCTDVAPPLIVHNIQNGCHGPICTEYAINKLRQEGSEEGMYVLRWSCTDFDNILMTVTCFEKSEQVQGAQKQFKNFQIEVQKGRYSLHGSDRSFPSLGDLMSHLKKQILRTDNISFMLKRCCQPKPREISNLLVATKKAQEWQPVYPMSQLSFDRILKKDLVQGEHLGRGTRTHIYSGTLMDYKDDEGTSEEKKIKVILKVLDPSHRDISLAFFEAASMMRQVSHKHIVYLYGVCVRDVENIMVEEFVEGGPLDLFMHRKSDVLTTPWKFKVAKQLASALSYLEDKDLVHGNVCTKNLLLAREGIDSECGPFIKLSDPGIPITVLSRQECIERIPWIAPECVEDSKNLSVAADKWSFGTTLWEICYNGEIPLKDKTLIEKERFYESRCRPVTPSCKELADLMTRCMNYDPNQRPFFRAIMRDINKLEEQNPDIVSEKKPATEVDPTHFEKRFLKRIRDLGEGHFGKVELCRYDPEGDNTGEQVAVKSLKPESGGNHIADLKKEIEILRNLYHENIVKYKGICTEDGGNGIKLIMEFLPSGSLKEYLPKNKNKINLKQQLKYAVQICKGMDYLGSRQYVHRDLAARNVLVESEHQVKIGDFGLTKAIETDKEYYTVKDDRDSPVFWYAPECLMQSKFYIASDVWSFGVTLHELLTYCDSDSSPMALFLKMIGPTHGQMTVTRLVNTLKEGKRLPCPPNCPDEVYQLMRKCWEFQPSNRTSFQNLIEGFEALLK
Tyrosine-protein kinase JAK2 (Homo sapiens), sequence (O60674 whole entry): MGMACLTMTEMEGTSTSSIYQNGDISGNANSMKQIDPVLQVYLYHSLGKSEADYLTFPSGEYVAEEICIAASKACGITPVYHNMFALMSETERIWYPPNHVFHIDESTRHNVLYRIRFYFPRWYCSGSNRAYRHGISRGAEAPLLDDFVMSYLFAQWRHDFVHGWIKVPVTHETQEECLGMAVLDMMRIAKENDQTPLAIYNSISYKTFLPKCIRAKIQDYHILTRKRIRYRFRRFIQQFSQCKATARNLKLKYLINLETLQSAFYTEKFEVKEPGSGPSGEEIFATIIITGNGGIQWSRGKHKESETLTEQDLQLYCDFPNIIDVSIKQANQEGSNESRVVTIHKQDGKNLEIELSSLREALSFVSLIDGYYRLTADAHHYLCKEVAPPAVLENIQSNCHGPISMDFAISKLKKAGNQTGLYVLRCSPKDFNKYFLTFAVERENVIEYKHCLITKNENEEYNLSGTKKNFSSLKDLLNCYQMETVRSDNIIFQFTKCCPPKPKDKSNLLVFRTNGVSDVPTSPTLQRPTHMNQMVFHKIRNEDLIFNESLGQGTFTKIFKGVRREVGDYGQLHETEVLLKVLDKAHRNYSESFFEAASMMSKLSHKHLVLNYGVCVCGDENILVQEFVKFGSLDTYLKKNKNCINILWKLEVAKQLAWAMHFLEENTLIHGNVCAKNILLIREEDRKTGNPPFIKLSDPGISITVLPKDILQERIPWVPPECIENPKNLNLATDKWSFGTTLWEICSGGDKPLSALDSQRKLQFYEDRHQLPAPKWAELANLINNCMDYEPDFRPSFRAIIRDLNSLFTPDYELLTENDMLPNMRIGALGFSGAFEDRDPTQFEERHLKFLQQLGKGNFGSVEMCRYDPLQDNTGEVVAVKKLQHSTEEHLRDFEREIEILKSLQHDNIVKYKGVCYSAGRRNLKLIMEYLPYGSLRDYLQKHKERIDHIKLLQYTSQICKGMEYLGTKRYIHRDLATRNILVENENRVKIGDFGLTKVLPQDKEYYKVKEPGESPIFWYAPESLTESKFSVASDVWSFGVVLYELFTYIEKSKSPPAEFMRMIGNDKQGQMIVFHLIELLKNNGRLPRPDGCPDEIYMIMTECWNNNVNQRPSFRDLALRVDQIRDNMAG
RAC-alpha serine/threonine-protein kinase (Homo sapiens), sequence (P31749 whole entry): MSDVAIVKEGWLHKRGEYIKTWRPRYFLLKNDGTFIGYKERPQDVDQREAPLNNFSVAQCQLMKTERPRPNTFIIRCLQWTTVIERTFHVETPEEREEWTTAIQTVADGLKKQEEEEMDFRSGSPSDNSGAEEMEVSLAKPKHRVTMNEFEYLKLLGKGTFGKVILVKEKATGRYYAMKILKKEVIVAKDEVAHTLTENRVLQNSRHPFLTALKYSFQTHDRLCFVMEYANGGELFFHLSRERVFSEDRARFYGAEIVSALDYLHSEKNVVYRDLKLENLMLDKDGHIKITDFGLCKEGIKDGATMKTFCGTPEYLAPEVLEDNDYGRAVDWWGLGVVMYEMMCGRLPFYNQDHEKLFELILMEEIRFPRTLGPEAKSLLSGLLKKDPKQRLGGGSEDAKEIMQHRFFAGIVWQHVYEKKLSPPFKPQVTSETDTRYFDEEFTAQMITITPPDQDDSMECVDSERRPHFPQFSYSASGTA
Non-receptor tyrosine-protein kinase TYK2 (Homo sapiens), sequence (P29597 whole entry): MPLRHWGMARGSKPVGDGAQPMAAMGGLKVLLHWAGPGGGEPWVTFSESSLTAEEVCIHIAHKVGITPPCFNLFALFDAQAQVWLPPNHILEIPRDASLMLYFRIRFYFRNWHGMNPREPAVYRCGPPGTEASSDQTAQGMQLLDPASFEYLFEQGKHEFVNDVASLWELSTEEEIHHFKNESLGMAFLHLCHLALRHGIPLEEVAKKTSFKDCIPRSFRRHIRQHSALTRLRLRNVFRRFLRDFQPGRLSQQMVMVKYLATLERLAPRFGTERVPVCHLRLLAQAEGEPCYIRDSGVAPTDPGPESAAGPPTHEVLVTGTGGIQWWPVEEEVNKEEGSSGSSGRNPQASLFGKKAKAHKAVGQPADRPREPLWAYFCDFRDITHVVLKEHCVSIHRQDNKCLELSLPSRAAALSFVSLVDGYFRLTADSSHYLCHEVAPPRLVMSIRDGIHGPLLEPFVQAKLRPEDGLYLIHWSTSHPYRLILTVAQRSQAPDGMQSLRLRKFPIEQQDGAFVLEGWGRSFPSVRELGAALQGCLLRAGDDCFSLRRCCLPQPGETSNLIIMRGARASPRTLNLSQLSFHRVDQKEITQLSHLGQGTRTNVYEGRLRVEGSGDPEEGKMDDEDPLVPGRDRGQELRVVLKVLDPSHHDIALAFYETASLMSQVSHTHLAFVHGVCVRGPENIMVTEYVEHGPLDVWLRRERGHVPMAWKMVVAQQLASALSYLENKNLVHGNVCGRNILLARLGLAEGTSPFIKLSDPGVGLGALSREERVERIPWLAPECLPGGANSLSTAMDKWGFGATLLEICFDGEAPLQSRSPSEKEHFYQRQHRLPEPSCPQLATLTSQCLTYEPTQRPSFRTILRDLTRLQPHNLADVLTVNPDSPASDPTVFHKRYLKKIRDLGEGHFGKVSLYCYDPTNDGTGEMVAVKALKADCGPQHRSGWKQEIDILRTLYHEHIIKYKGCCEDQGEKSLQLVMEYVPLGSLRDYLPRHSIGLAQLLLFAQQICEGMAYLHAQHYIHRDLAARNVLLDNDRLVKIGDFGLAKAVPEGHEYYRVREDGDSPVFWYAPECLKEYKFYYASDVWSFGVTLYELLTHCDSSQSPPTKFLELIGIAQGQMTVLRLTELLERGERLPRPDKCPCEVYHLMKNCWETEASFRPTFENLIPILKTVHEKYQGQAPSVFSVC

As for `CCOC(=O)c1cn(-c2c(F)c(F)c(F)c(F)c2F)c2c(F)c(F)c(F)c(F)c2c1=O`, the result in the assay on A2780 was inactive. Also, in the assay with U-266 [1], the outcome was Active.
Regarding `N#C/C(=C\c1ccc(O)c(O)c1)C(=O)NCc1ccccc1`, the result in the assay with U-266 [2], with U-266 [3] and with U-266 [4] was Active.
Regarding `CCOC(=O)c1cn(-c2c(F)c(F)c(C#N)c(F)c2F)c2c(F)c(F)c(F)cc2c1=O`, the outcome in assay [5], in assay [6], in assay [8], in assay [11], in [12] and in [13] was inactive. Moreover, the result (in assay [14]; in assay [18]; with A-431; in assay [20]; in assay [21]; in assay [26]) was inactive. The result in assay [7], in assay [9], in assay [10], in assay [15], in assay [16] and in assay [17] was Active. The result (in assay [19]; in the assay with U-266 [22]; in [23]; in the assay on U-266 [24]; with U-266 [25]; in the assay with U-266 [1]) was Active. Moreover, in [27], the outcome was Active.
